Laboratory results taken from ChEMBL document CHEMBL3600328, “Bayesian models trained with HTS data for predicting β-haematin inhibition and in vitro antimalarial activity” (Bioorg Med Chem, 2015).

Assays:
Plasmodium falciparum = assay: Antimalarial activity against CQ-sensitive Plasmodium falciparum NF54 assessed as inhibition of parasite growth; assay type: functional, organism-based
[1] = Inhibition of beta-hematin formation; assay type: physicochemical
Method in brief: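 NP-40 detergent-mediated β-haematin formation assay, run per an earlier-published protocol.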

Row | Compound | IC50 (Plasmodium falciparum) [µM] | IC50 [1] [µM]
1 | COc1cc(-c2nc3cc([N+](=O)[O-])ccc3[nH]2)ccc1O | > 10 | 22
2 | Nc1cc(O)c2ccccc2n1 | > 10 | 85
3 | O=C(O)c1cc(-c2ccc(-c3ccccc3)cc2)nc2ccccc12 | > 10 | 46
4 | Cc1ccc(C(=O)C2=C(O)C(=O)N(Cc3cccnc3)[C@H]2c2ccc(Cl)c(Cl)c2)o1 | > 10 | 88
5 | C=C[C@H]1CN2CC[C@@H]1C[C@@H]2Cc1ccnc2ccccc12 | 0.082 | 66
6 | CN(C)CCNc1cc(-c2ccc3ccccc3c2)nc2ccccc12 | 0.079 | 26
